# Results reported in ChEMBL document CHEMBL4414643, “Pharmacokinetics of Phytocannabinoid Acids and Anticonvulsant Effect of Cannabidiolic Acid in a Mouse Model of Dravet Syndrome” (J Nat Prod, 2019).
# Tests used:
# [1] = AUC in anesthetized C57BL/6J mouse plasma at 5 mg/kg, ip administered as single dose measured upto 240 mins by LC-MS/MS analysis; type: ADME, organism-based; parameters: dose 5 mg/kg, time < 4 hr, route intraperitoneal
# Method in brief: (§1)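 Male and female mice (C57BL/6J or C57BL/6J x 129 F1), postnatal days 21-28, single i.p. injection at 10 mL/kg in vegetable oil or ethanol–Tween 80–saline (1:1:18). Blood taken by cardiac puncture under isoflurane at time points 15–240 min. Plasma and PBS brain homogenate extracted with ice-cold acetonitrile, diazepam internal standard, quantified by LC-MS/MS. Mean concentrations per time point (n = 3-5); noncompartmental analysis.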
# [2] = Tmax in anesthetized C57BL/6J mouse plasma at 5 mg/kg, ip administered as single dose measured upto 240 mins by LC-MS/MS analysis; type: ADME, organism-based; method in brief: as §1
# [3] = Ratio of drug level in anesthetized C57BL/6J mouse brain to plasma at 5 mg/kg, ip administered as single dose measured upto 240 mins by LC-MS/MS analysis; type: ADME, organism-based; conditions: read-out: BPR; method in brief: as §1
# [4] = Tmax in anesthetized C57BL/6J mouse brain at 5 mg/kg, ip administered as single dose measured upto 240 mins by LC-MS/MS analysis; type: ADME, organism-based; method in brief: as §1
# [5] = Drug metabolism in brain of anesthetized C57BL/6J mouse assessed as decrease in decarboxylation of parent compound at 5 mg/kg, ip by LC-MS/MS analysis; type: ADME, organism-based; conditions: in vivo
# Method in brief: (§2)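 Mice aged 21-28 days postnatal received one i.p. dose (10 mL/kg), and plasma and brain were sampled at 15–240 min. Decarboxylated neutral cannabinoids were measured by LC-MS/MS against known standards, alongside the parent acid.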
# [6] = Cmax in anesthetized C57BL/6J mouse brain at 5 mg/kg, ip administered as single dose measured upto 240 mins by LC-MS/MS analysis; type: ADME, organism-based; parameters: dose 5 mg/kg, route intraperitoneal; method in brief: as §1
# [7] = AUC in anesthetized C57BL/6J mouse brain at 5 mg/kg, ip administered as single dose measured upto 240 mins by LC-MS/MS analysis; type: ADME, organism-based; parameters: time < 4 hr, dose 5 mg/kg, route intraperitoneal; method in brief: as §1
# [8] = Half life in anesthetized C57BL/6J mouse plasma at 5 mg/kg, ip administered as single dose measured upto 240 mins by LC-MS/MS analysis; type: ADME, organism-based; method in brief: as §1
# [9] = Half life in anesthetized C57BL/6J mouse brain at 5 mg/kg, ip administered as single dose measured upto 240 mins by LC-MS/MS analysis; type: ADME, organism-based; method in brief: as §1
# [10] = Cmax in anesthetized C57BL/6J mouse plasma at 5 mg/kg, ip administered as single dose measured upto 240 mins by LC-MS/MS analysis; type: ADME, organism-based; parameters: dose 5 mg/kg, route intraperitoneal; method in brief: as §1
# [11] = Drug metabolism in plasma of anesthetized C57BL/6J mouse assessed as decrease in decarboxylation of parent compound at 5 mg/kg, ip by LC-MS/MS analysis; type: ADME, organism-based; conditions: in vivo; method in brief: as §2
# [12] = Dissociation constant, pKa of compound; type: physicochemical
# [13] = Partition coefficient, log P of compound; type: physicochemical; conditions: octanol/water
# [14] = Half life in anesthetized C57BL/6J mouse plasma at 10 mg/kg, ip administered as single dose measured upto 240 mins by LC-MS/MS analysis; type: ADME, organism-based; method in brief: as §1
# [15] = Tmax in anesthetized C57BL/6J mouse brain at 10 mg/kg, ip administered as single dose measured upto 240 mins by LC-MS/MS analysis; type: ADME, organism-based; method in brief: as §1
# [16] = Cmax in anesthetized C57BL/6J mouse brain at 10 mg/kg, ip administered as single dose measured upto 240 mins by LC-MS/MS analysis; type: ADME, organism-based; parameters: dose 10 mg/kg, route intraperitoneal; conditions: in vivo, 4 h; method in brief: as §1
# [17] = Drug uptake in plasma of anesthetized C57BL/6J mouse at 10 mg/kg, ip by LC-MS/MS analysis; type: ADME, organism-based; conditions: in vivo; method in brief: as §2
# [18] = Drug uptake in plasma of anesthetized C57BL/6J mouse assessed as purity of compound at 10 mg/kg, ip by LC-MS/MS analysis; type: ADME, organism-based; conditions: in vivo; method in brief: as §2
# [19] = Half life in anesthetized C57BL/6J mouse brain at 10 mg/kg, ip administered as single dose measured upto 240 mins by LC-MS/MS analysis; type: ADME, organism-based; method in brief: as §1
# [20] = Tmax in anesthetized C57BL/6J mouse plasma at 10 mg/kg, ip administered as single dose measured upto 240 mins by LC-MS/MS analysis; type: ADME, organism-based; method in brief: as §1
# [21] = Cmax in anesthetized C57BL/6J mouse plasma at 10 mg/kg, ip administered as single dose measured upto 240 mins by LC-MS/MS analysis; type: ADME, organism-based; parameters: dose 10 mg/kg, route intraperitoneal; method in brief: as §1
# [22] = AUC in anesthetized C57BL/6J mouse plasma at 10 mg/kg, ip administered as single dose measured upto 240 mins by LC-MS/MS analysis; type: ADME, organism-based; parameters: time < 4 hr, dose 10 mg/kg, route intraperitoneal; method in brief: as §1
# [23] = Drug metabolism in brain of anesthetized C57BL/6J mouse at 10 mg/kg, ip by LC-MS/MS analysis; type: ADME, organism-based; conditions: in vivo; method in brief: as §2
# [24] = Ratio of drug level in anesthetized C57BL/6J mouse brain to plasma at 10 mg/kg, ip administered as single dose measured upto 240 mins by LC-MS/MS analysis; type: ADME, organism-based; conditions: read-out: BPR; method in brief: as §1
smiles,measurement,setting,value
C=C(C)[C@@H]1CCC(C)=C[C@H]1c1c(O)cc(CCC)c(C(=O)O)c1O,AUC at 4 h,[1],24800 ng·h/mL
same,Tmax,[2],15 min
same,Kp at 4 h,[3],0.02
same,Tmax,[4],30 min
same,Drug metabolism,[5],Metabolite_Notdetected
same,Cmax,"[6]; C57BL/6J, brain, read-out: Cmax",800 ng/mL
same,AUC at 4 h,[7],550 ng·h/mL
same,half-life,[8],49 min
same,half-life,[9],19 min
same,Cmax,[10],21000 ng/mL
same,Drug metabolism,[11],Metabolite_Notdetected
same,pKa,[12],2.91
same,logP,[13],5.94
CCCc1cc(O)c(C/C=C(\C)CCC=C(C)C)c(O)c1C(=O)O,half-life,[14],204 min
same,Tmax,[15],90 min
same,Cmax,[16],3.8 ng/mg
same,Drug uptake,[17],0.2%
same,Drug uptake,[18],97%
same,half-life,[19],29 min
same,Tmax,[20],15 min
same,Cmax,[21],34400 ng/mL
same,AUC at 4 h,[22],199000 ng·h/mL
same,Drug metabolism,[23],Metabolite_Notdetected
same,Kp at 4 h,[24],0.04
same,pKa,[12],2.92
same,logP,[13],6.46
CCCCCc1cc2c(c(O)c1C(=O)O)C=CC(C)(CCC=C(C)C)O2 (stereo not given),AUC at 4 h,[1],2880 ng·h/mL
same,Tmax,[2],30 min
same,Drug metabolism,[5],Metabolite_Notdetected
same,Cmax,"[6]; in vivo, 4 h, BLD = below limit of detection",Bld
same,half-life,[8],24 min
same,Cmax,[10],3300 ng/mL
same,Drug metabolism,[11],Metabolite_Notdetected
same,pKa,[12],2.87
same,logP,[13],6.91
